Source: ChEMBL document CHEMBL1143745, “Utility of 6-amino-2-thiouracil as a precursor for the synthesis of bioactive pyrimidine derivatives” (2007)

How the values were obtained:
[1] = test system: Bacillus subtilis; assay: Antimicrobial activity against Bacillus subtilis; format: functional
Method in brief: (§1)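 Disk diffusion. A sterile filter-paper disk saturated with a measured quantity of sample is placed on agar heavily seeded with a spore suspension of the test organism. Bacteria are grown on nutrient agar and fungi on Dox's medium. The diameter of the clear inhibition zone around the disk is taken as the inhibitory measure. Ampicillin is the antibacterial reference and nystatin the antifungal reference.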

[2] = test system: Staphylococcus aureus; assay: Antimicrobial activity against Staphylococcus aureus; format: functional; method in brief: as §1
[3] = test system: Enterococcus faecalis; assay: Antimicrobial activity against Streptococcus faecalis; format: functional; method in brief: as §1
[4] = test system: Escherichia coli; assay: Antimicrobial activity against Escherichia coli; format: functional; method in brief: as §1
[5] = test system: Neisseria gonorrhoeae; assay: Antimicrobial activity against Neisseria gonorrhoeae; format: functional; method in brief: as §1
[6] = test system: Pseudomonas aeruginosa; assay: Antimicrobial activity against Pseudomonas aeruginosa; format: functional; method in brief: as §1
[7] = test system: Candida albicans; assay: Antimicrobial activity against Candida albicans; format: functional; method in brief: as §1
[8] = test system: Saccharomyces cerevisiae; assay: Antimicrobial activity against Saccharomyces cerevisiae; format: functional; method in brief: as §1
[9] = test system: HepG2; assay: Cytotoxicity against HEPG2 cells assessed as surviving fraction at 1 ug/ml after 48 hrs by ELISA; format: functional, Homo sapiens
Method in brief: (§2)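 SRB assay in human liver carcinoma HEPG2 or lung carcinoma H460 cells. Cells are seeded at 10⁴ per well and allowed to attach for 24 h. Compound is added at 0, 1, 2.5, 5 and 10 µg/ml, in triplicate wells per dose, for 48 h continuous exposure at 37 °C in 5% CO₂. Cells are then fixed and stained with sulforhodamine B. Bound dye is recovered in Tris-EDTA and read on an ELISA reader. Surviving fraction is plotted against concentration. Cisplatin is the positive control.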

[10] = test system: HepG2; assay: Cytotoxicity against HEPG2 cells assessed as surviving fraction at 2.5 ug/ml after 48 hrs by ELISA; format: functional, Homo sapiens; method in brief: as §2
[11] = test system: HepG2; assay: Cytotoxicity against HEPG2 cells assessed as surviving fraction at 5 ug/ml after 48 hrs by ELISA; format: functional, Homo sapiens; method in brief: as §2
[12] = test system: HepG2; assay: Cytotoxicity against HEPG2 cells assessed as surviving fraction at 10 ug/ml after 48 hrs by ELISA; format: functional, Homo sapiens; method in brief: as §2
[13] = test system: NCI-H460; assay: Cytotoxicity against human H460 cells assessed as surviving fraction at 1 ug/ml after 48 hrs by ELISA; format: functional; method in brief: as §2
[14] = test system: NCI-H460; assay: Cytotoxicity against human H460 cells assessed as surviving fraction at 2.5 ug/ml after 48 hrs by ELISA; format: functional; method in brief: as §2
[15] = test system: NCI-H460; assay: Cytotoxicity against human H460 cells assessed as surviving fraction at 5 ug/ml after 48 hrs by ELISA; format: functional; method in brief: as §2
[16] = test system: NCI-H460; assay: Cytotoxicity against human H460 cells assessed as surviving fraction at 10 ug/ml after 48 hrs by ELISA; format: functional; method in brief: as §2

Row | Compound | inhibition zone (IZ) [1] | inhibition zone (IZ) [2] | inhibition zone (IZ) [3] | inhibition zone (IZ) [4] | inhibition zone (IZ) [5] | inhibition zone (IZ) [6] | inhibition zone (IZ) [7] | inhibition zone (IZ) [8] | Activity [9] | Activity [10] | Activity [11] | Activity [12] | Activity [13] | Activity [14] | Activity [15] | Activity [16]
1 | CCOC(=O)c1c(-c2ccccc2)nc2[nH]c(=S)[nH]c(=O)c2c1C(=O)OCC | 12 mm | 12 mm | 12 mm | 11 mm | 13 mm | 13 mm | 12 mm | 11 mm | 0.968 | 0.914 | 0.841 | 0.805 | 0.855 | 0.827 | 0.771 | 0.72
2 | COC(=O)c1c(-c2ccc(OC)cc2)nc2[nH]c(=S)[nH]c(=O)c2c1C(=O)OC | 14 mm | 15 mm | 14 mm | 14 mm | 14 mm | 14 mm | 14 mm | 14 mm | 0.895 | 0.823 | 0.786 | 0.709 | 0.962 | 0.887 | 0.808 | 0.743
3 | COc1ccc(-c2cc(C(=O)c3ccco3)c3c(=O)[nH]c(=S)[nH]c3n2)cc1 | 11 mm | 11 mm | 11 mm | 11 mm | 12 mm | 11 mm | 11 mm | 12 mm |  |  |  |  |  |  |  | 
4 | CC1(C)S[C@@H]2[C@H](NC(=O)[C@H](N)c3ccccc3)C(=O)N2[C@H]1C(=O)O [AMPICILLIN] | 18 mm | 20 mm | 30 mm | 11 mm | 13 mm | 19 mm |  |  |  |  |  |  |  |  |  | 
5 | O=C(c1cccs1)c1cc(-c2ccccc2)nc2[nH]c(=S)[nH]c(=O)c12 | 13 mm | 12 mm | 12 mm | 13 mm | 13 mm | 12 mm | 13 mm | 12 mm | 1.05 | 1.005 | 0.905 | 0.85 | 0.943 | 0.869 | 0.808 | 0.641
6 | CCOC(=O)c1cc(-c2ccccc2)nc2[nH]c(=S)[nH]c(=O)c12 | 11 mm | 11 mm | 11 mm | 11 mm | 12 mm | 11 mm | 11 mm | 12 mm |  |  |  |  |  |  |  | 
7 | NYSTATIN |  |  |  |  |  |  | 12 mm | 11 mm |  |  |  |  |  |  |  | 
8 | COc1ccc(-c2cc(C(=O)c3cccs3)c3c(=O)[nH]c(=S)[nH]c3n2)cc1 | 11 mm | 11 mm | 12 mm | 12 mm | 14 mm | 11 mm | 12 mm | 12 mm |  |  |  |  |  |  |  | 
9 | COc1ccc(-c2cc(C#N)c3c(=O)[nH]c(=S)[nH]c3n2)cc1 |  |  |  |  |  |  |  |  | 1.046 | 0.968 | 0.941 | 0.914 | 0.948 | 0.897 | 0.836 | 0.808
10 | O=C(c1ccc2ccccc2c1)c1cc(-c2ccccc2)nc2[nH]c(=S)[nH]c(=O)c12 | 10 mm | 11 mm | 11 mm | 10 mm | 12 mm | 11 mm | 10 mm | 12 mm |  |  |  |  |  |  |  | 
11 | N#Cc1cc(-c2ccccc2)nc2[nH]c(=S)[nH]c(=O)c12 | 11 mm | 11 mm | 12 mm | 12 mm | 12 mm | 11 mm | 12 mm | 12 mm |  |  |  |  |  |  |  | 
12 | COC(=O)c1c(-c2ccccc2)nc2[nH]c(=S)[nH]c(=O)c2c1C(=O)OC | 16 mm | 16 mm | 15 mm | 16 mm | 15 mm | 16 mm | 15 mm | 16 mm |  |  |  |  |  |  |  | 
13 | CCOC(=O)c1cc(-c2ccc(OC)cc2)nc2[nH]c(=S)[nH]c(=O)c12 |  |  |  |  |  |  |  |  | 1.018 | 1 | 0.977 | 0.927 | 0.948 | 0.915 | 0.776 | 0.646
